From ChEMBL document CHEMBL1158008, “New bioactive flavonoids and stilbenes in cubé resin insecticide” (J Nat Prod, 1999)
pIC50: −log10 of the molar value.

Key:
[1] = Inhibition of bovine NADH-ubiquinone oxidoreductase; design: species or system Bos taurus
Outline: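 Bovine heart electron transport particles (inverted inner mitochondrial membrane vesicles, 40 µg protein) preincubated with compound 5 min at 25 °C in 50 mM phosphate pH 7.4, 250 mM sucrose. NADH added (28 µM final); activity followed as A340 loss over 3 min. IC50 from three experiments.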

MCF7 = assay: Cytotoxicity against human MCF7 cells after 72 hrs; type: functional, cell-based; settings: MCF7, 72 h
Outline: (§1)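 Test compound added to cultured cells, 72 h incubation, then viability read by MTT (3-(4,5-dimethylthiazol-2-yl)-2,5-diphenyltetrazolium bromide) reduction. IC50 derived from eight replicates per assay.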

[2] = Cytotoxicity against mouse Hepa1clc7 cells after 72 hrs; type: functional, cell-based; outline: as §1

| pIC50 [1] | Structure (SMILES) | pIC50 (MCF7) | pIC50 [2] |
| --- | --- | --- | --- |
| 5.68 | COc1ccc([C@@H]2CC(=O)c3c(O)c(CC=C(C)C)c4c(c3O2)C=CC(C)(C)O4)cc1OC | 5.18 | 5.07 |
| 4.46 | O=c1c(-c2ccc(O)cc2)coc2cc(O)cc(O)c12 [GENISTEIN] | < 4.52 | 4.96 |
| 6.17 | COc1cc([C@@H]2CC(=O)c3c(O)c(CC=C(C)C)c4c(c3O2)C=CC(C)(C)O4)ccc1O | 5.52 | 5.46 |
| 5.32 | COc1cc(/C=C/C(=O)c2ccc3c(c2O)C=CC(C)(C)O3)ccc1O | 5.00 | 5.23 |
| 5.31 | CC1(C)C=Cc2c(ccc(C(=O)/C=C/c3ccc(O)cc3)c2O)O1 | 4.57 | 5.00 |
| < 4.52 | COc1cc(OC)c(-c2coc3c4c(ccc3c2=O)OC(C)(C)[C@@H](O)[C@H]4O)cc1OC (relative stereo) | < 4.52 | < 4.52 |
| 5.70 | COc1ccc([C@@H]2CC(=O)c3c(O)c(CC=C(C)C)c4c(c3O2)C=CC(C)(C)O4)cc1O | 5.16 | 5.41 |
| 5.28 | COc1cc(/C=C/c2ccc(O)cc2)cc2c1C=CC(C)(C)O2 | < 4.52 | 5.07 |
| 5.59 | COc1ccc([C@@H]2CC(=O)c3cc(CC=C(C)C)c4c(c3O2)C=CC(C)(C)O4)cc1OC | 5.24 | 5.29 |
| 5.09 | COc1cc(/C=C/c2cc(OC)c3c(c2)OC(C)(C)C=C3)ccc1O | < 4.52 | 4.89 |
| 5.31 | COc1cc(/C=C/c2ccc3c(c2)OC(C)(C)C=C3)cc(OC)c1OC | 4.62 | 5.15 |
| 4.59 | Oc1ccc(/C=C/c2cc(O)cc(O)c2)cc1 [RESVERATROL] | < 4.52 | 4.96 |
